SMILES strings stand for the structures. Active and inactive are the calls of the source. The rule behind the calls is not given here.

Format in all cases: cell-based
For experiment [1], the target named is T1, Dihydroorotate dehydrogenase (quinone), mitochondrial (Homo sapiens, UniProt Q02127). Description: Inhibition of DHODH in human HEK-293 cells transfected with ISRE-luciferase reporter gene assessed as increase in 150 IU/ml IFN-alpha mediated cellular response at 80 uM in presence of mirin measured after 24 hrs by luciferase reporter gene assay. As to conditions: HEK293. The method, boiled down: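 ISRE-Luc HEK-293 cells given IFN-α (150 IU/ml) alone or with test compound (80 µM), with or without the MRE11 inhibitor mirin, ATR inhibitor AZD6738, CHK1 inhibitor PF477736 or P300/CBP inhibitor C636. Firefly luciferase read 24 h later, normalized to IFN-α alone. Means ± SD of at least three independent experiments.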
T1 sequence (Q02127 whole entry): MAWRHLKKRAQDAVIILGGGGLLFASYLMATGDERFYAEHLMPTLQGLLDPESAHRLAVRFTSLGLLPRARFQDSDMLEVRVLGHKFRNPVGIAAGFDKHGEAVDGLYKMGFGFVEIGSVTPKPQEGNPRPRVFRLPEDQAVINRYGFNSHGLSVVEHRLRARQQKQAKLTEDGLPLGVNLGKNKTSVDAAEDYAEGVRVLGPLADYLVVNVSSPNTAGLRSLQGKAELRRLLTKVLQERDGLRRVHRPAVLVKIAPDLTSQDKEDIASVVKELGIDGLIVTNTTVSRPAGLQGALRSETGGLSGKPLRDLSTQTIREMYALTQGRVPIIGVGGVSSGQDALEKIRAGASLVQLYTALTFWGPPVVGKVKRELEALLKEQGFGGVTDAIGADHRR
On the technique in general: Reporter assays use an easily measured gene product as a stand-in for the process of interest.

In experiment [2] the target is T1, Dihydroorotate dehydrogenase (quinone), mitochondrial. Description: Inhibition of DHODH in human HEK293 cells transfected with ISRE-luciferase reporter gene assessed as increase in 60 IU/ml IFN-alpha stimulated MX2 mRNA expression at 80 uM measured after 16 hrs by RT-qPCR analysis relative to control. In a few lines: (§1)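 HEK-293 ISRE-Luc cells (DMEM, 10% FCS, 37°C, 5% CO2) were given increasing IFN-α doses together with DMSO or compound at 80 μM, then harvested at 16 h. RNA was extracted from 2×10^5 cells with DNase treatment. Transcripts were run by qPCR for 35 cycles and normalized to RPL13A and to unstimulated controls by 2^-ΔΔCT. Values are fold change versus DMSO; three independent experiments; two-way ANOVA with Bonferroni.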

Experiment [3] has the same target. Nature of the experiment: Inhibition of DHODH in human HEK293 cells transfected with ISRE-luciferase reporter gene assessed as increase in 60 IU/ml IFN-alpha stimulated IFITM3 mRNA expression at 80 uM measured after 16 hrs by RT-qPCR analysis relative to control. In a few lines:
as §1

The target is the same in experiment [4]. Description: Inhibition of DHODH in human HEK293 cells transfected with ISRE-luciferase reporter gene assessed as increase in 30 IU/ml IFN-alpha stimulated IFIT5 mRNA expression at 80 uM measured after 16 hrs by RT-qPCR analysis relative to control. The method, boiled down: (§2)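 ISRE-Luc HEK cells co-treated with increasing IFN-α concentrations and DMSO or compound (80 µM) for 16 h. Total RNA extracted from 2×10^5 cells with DNase step; qPCR 35 cycles. CT values normalized to RPL13A and unstimulated controls (2^-ΔΔCT), expressed as fold change versus DMSO alone. Three independent experiments; two-way ANOVA with Bonferroni.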

Experiment [5] shares this target. Description: Inhibition of DHODH in human HEK293 cells transfected with ISRE-luciferase reporter gene assessed as increase in 125 IU/ml IFN-alpha stimulated PML mRNA expression at 80 uM measured after 16 hrs by RT-qPCR analysis relative to control. The method, boiled down: as §2
Experiment [6] shares this target. Nature of the experiment: Inhibition of DHODH in human HEK293 cells transfected with ISRE-luciferase reporter gene assessed as increase in 125 IU/ml IFN-alpha stimulated IFIT2 mRNA expression at 80 uM measured after 16 hrs by RT-qPCR analysis relative to control. In a few lines:
as §2

For experiment [7] the target is unchanged. Description: Inhibition of DHODH in human HEK293 cells transfected with ISRE-luciferase reporter gene assessed as increase in 250 IU/ml IFN-alpha stimulated IFIT3 mRNA expression at 80 uM measured after 16 hrs by RT-qPCR analysis relative to control. In a few lines: as §2
Experiment [8] shares this target. Description: Inhibition of DHODH in human HEK293 cells transfected with ISRE-luciferase reporter gene assessed as increase in 60 IU/ml IFN-alpha stimulated IFIT2 mRNA expression at 80 uM measured after 16 hrs by RT-qPCR analysis relative to control. In a few lines:
as §2

Experiment [9] has the same target. Nature of the experiment: Inhibition of DHODH in human HEK293 cells transfected with ISRE-luciferase reporter gene assessed as increase in 125 IU/ml IFN-alpha stimulated IFIT3 mRNA expression at 80 uM measured after 16 hrs by RT-qPCR analysis relative to control. In a few lines: as §2
Experiment [10] shares this target. Description: Inhibition of DHODH in human HEK293 cells assessed as increase in 250 IU/ml IFN-alpha stimulated ISG15 mRNA expression at 80 uM measured after 16 hrs by RT-qPCR analysis relative to control. The method, boiled down: as §2
A general note: In qPCR the cycle at which signal appears reflects the starting amount.

For experiment [11] the target is unchanged. Nature of the experiment: Inhibition of DHODH in human HEK293 cells transfected with ISRE-luciferase reporter gene assessed as increase in 30 IU/ml IFN-alpha stimulated DDX58 mRNA expression at 80 uM measured after 16 hrs by RT-qPCR analysis relative to control. In a few lines: as §2
For experiment [12] the target is unchanged. Nature of the experiment: Inhibition of DHODH in human HEK293 cells transfected with ISRE-luciferase reporter gene assessed as increase in 30 IU/ml IFN-alpha stimulated PML mRNA expression at 80 uM measured after 16 hrs by RT-qPCR analysis relative to control. In a few lines: as §2
The target is the same in experiment [13]. Nature of the experiment: Inhibition of DHODH in human HEK293 cells transfected with ISRE-luciferase reporter gene assessed as increase in 30 IU/ml IFN-alpha stimulated IFIT1 mRNA expression at 80 uM measured after 16 hrs by RT-qPCR analysis relative to control. In a few lines:
as §2

For experiment [14] the target is unchanged. Nature of the experiment: Inhibition of DHODH in human HEK293 cells transfected with ISRE-luciferase reporter gene assessed as increase in 250 IU/ml IFN-alpha stimulated IFIT1 mRNA expression at 80 uM measured after 16 hrs by RT-qPCR analysis relative to control. The method, boiled down: as §2
For experiment [15] the target is unchanged. Description: Inhibition of DHODH in human HEK293 cells transfected with ISRE-luciferase reporter gene assessed as increase in 125 IU/ml IFN-alpha stimulated DDX58 mRNA expression at 80 uM measured after 16 hrs by RT-qPCR analysis relative to control. In a few lines: as §2
Experiment [16] shares this target. Description: Inhibition of DHODH in human HEK293 cells transfected with ISRE-luciferase reporter gene assessed as increase in 250 IU/ml IFN-alpha stimulated PML mRNA expression at 80 uM measured after 16 hrs by RT-qPCR analysis relative to control. In a few lines: as §2
The target is the same in experiment [17]. Description: Inhibition of DHODH in human HEK293 cells transfected with ISRE-luciferase reporter gene assessed as increase in 60 IU/ml IFN-alpha stimulated PKR mRNA expression at 80 uM measured after 16 hrs by RT-qPCR analysis relative to control. In a few lines: as §1
For experiment [18] the target is unchanged. Nature of the experiment: Inhibition of DHODH in human HEK293 cells transfected with ISRE-luciferase reporter gene assessed as increase in 60 IU/ml IFN-alpha stimulated IFIT1 mRNA expression at 80 uM measured after 16 hrs by RT-qPCR analysis relative to control. The method, boiled down: as §2
Experiment [19] shares this target. Nature of the experiment: Inhibition of DHODH in human HEK293 cells transfected with ISRE-luciferase reporter gene assessed as increase in 125 IU/ml IFN-alpha stimulated IFIT5 mRNA expression at 80 uM measured after 16 hrs by RT-qPCR analysis relative to control. In a few lines:
as §2

The target is the same in experiment [20]. Nature of the experiment: Inhibition of DHODH in human HEK293 cells assessed as increase in 125 IU/ml IFN-alpha stimulated ISG15 mRNA expression at 80 uM measured after 16 hrs by RT-qPCR analysis relative to control. The method, boiled down: as §2

`O=C1OC2(CCCCC2)c2ccn(C3CC3)c(=O)c21`: the outcome in [1] was inactive. In addition, the fold change (FC) in [2] is 13; in experiment [3], 12; in experiment [4], 3; in experiment [5], 5; in [6], 112; in experiment [7], 129. Besides, the fold change (FC) in experiment [8] came out at 61; in [9], 99; in [10], 226; in [11] it was 16; in [12], 3; in experiment [13] it was 51. Moreover, the fold change (FC) came out at 145 in experiment [14]; 31 in experiment [15]; 5 in experiment [16]; 3 in experiment [17]; 85 in experiment [18]; 4 in experiment [19]. In experiment [20], the fold change (FC) stood at 200.

These data come from ChEMBL document CHEMBL4680118, “Cerpegin-derived furo[3,4-c]pyridine-3,4(1H,5H)-diones enhance cellular response to interferons by de novo pyrimidine biosynthesis inhibition” (Eur J Med Chem, 2020).
